Experimental data: ChEMBL document CHEMBL1150419, “Structure-activity relationships of a peptide inhibitor of the human FcRn:human IgG interaction” (Bioorg Med Chem, 2008)

Target: IgG receptor FcRn large subunit p51 (Homo sapiens, UniProt P55899)
Assay: Binding affinity to human FcRn at pH 6 by surface plasmon resonance assay
How it was run: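 Soluble human FcRn coupled to the dextran surface of a CM5 chip; peptide dilutions flowed over the chip. The equilibrium response at each dilution was plotted against concentration and fitted to a steady-state affinity model to give Kd.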

IgG receptor FcRn large subunit p51, sequence (P55899 whole entry): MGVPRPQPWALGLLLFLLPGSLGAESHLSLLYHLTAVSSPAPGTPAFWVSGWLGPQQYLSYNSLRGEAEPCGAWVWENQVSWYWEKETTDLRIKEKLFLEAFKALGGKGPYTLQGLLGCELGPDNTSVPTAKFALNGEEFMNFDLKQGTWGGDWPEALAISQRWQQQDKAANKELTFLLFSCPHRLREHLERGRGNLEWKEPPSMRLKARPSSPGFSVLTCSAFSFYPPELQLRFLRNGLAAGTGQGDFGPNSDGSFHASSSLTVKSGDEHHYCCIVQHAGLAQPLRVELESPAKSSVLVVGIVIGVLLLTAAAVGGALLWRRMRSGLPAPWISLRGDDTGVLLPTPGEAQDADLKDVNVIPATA

| Compound | Kd |
| --- | --- |
| CC(C)C[C@H](NC(=O)CNC(=O)CNC(=O)[C@H](Cc1c(F)c(F)c(F)c(F)c1F)NC(=O)[C@H](Cc1cnc[nH]1)NC(=O)CNC(=O)[C@@H](NC(=O)[C@@H](NC(=O)[C@H](Cc1ccccc1)NC(=O)[C@H](CCCN=C(N)N)NC(=O)[C@@H](N)CCC(N)=O)C(C)(C)S)[C@@H](C)O)C(=O)N[C@@H](Cc1ccc(O)cc1)C(=O)N1CCC[C@H]1C(=O)N[C@@H](CS)C(=O)N[C@@H](CC(N)=O)C(=O)NCC(=O)N1CCC[C@H]1C(=O)O | 70000 nM |
| CC(C)C[C@H](NC(=O)CNC(=O)[C@@H](C)NC(=O)[C@H](Cc1ccccc1)NC(=O)[C@H](Cc1cnc[nH]1)NC(=O)CNC(=O)[C@@H](NC(=O)[C@@H](NC(=O)[C@H](Cc1ccccc1)NC(=O)[C@H](CCCNC(=N)N)NC(=O)[C@@H](N)CCC(N)=O)C(C)(C)S)[C@@H](C)O)C(=O)N[C@@H](Cc1ccc(O)cc1)C(=O)N1CCC[C@H]1C(=O)N[C@@H](CS)C(=O)N[C@@H](CC(N)=O)C(=O)NCC(=O)N1CCC[C@H]1C(=O)O | 490 nM |
| CC(C)C[C@H](NC(=O)[C@@H](Cc1cnc[nH]1)NC(=O)CNC(=O)[C@H](Cc1ccccc1)NC(=O)[C@H](Cc1cnc[nH]1)NC(=O)CNC(=O)[C@@H](NC(=O)[C@@H](NC(=O)[C@H](Cc1ccccc1)NC(=O)[C@H](CCCN=C(N)N)NC(=O)[C@@H](N)CCC(N)=O)C(C)(C)S)[C@@H](C)O)C(=O)N[C@@H](Cc1ccc(O)cc1)C(=O)N1CCC[C@H]1C(=O)N[C@@H](CS)C(=O)N[C@@H](CC(N)=O)C(=O)NCC(=O)N1CCC[C@H]1C(=O)O | 2000 nM |
| CC(C)C[C@H](NC(=O)CNC(=O)CNC(=O)[C@H](Cc1ccccc1)NC(=O)[C@H](Cc1cnc[nH]1)NC(=O)CNC(=O)[C@@H](NC(=O)[C@H](CS)NC(=O)[C@H](Cc1ccccc1)NC(=O)[C@H](CCCNC(=N)N)NC(=O)[C@@H](N)CCC(N)=O)[C@@H](C)O)C(=O)N[C@@H](Cc1ccc(O)cc1)C(=O)N1CCC[C@H]1C(=O)N[C@@H](CS)C(=O)N[C@@H](CC(N)=O)C(N)=O | 6100 nM |
| CC(C)C[C@H](NC(=O)[C@@H](Cc1ccccc1)NC(=O)CNC(=O)[C@H](Cc1ccccc1)NC(=O)[C@H](Cc1cnc[nH]1)NC(=O)CNC(=O)[C@@H](NC(=O)[C@@H](NC(=O)[C@H](Cc1ccccc1)NC(=O)[C@H](CCCNC(=N)N)NC(=O)[C@@H](N)CCC(N)=O)C(C)(C)S)[C@@H](C)O)C(=O)N[C@@H](Cc1ccc(O)cc1)C(=O)N1CCC[C@H]1C(=O)N[C@@H](CS)C(=O)N[C@@H](CC(N)=O)C(=O)NCC(=O)N1CCC[C@H]1C(=O)O | 1700 nM |
| CC(C)C[C@H](NC(=O)CN(C)C(=O)[C@@H](C)NC(=O)[C@H](Cc1ccccc1)NC(=O)[C@H](Cc1cnc[nH]1)NC(=O)CNC(=O)[C@@H](NC(=O)[C@@H](NC(=O)[C@H](Cc1ccccc1)NC(=O)[C@H](CCCNC(=N)N)NC(=O)[C@@H](N)CCC(N)=O)C(C)(C)S)[C@@H](C)O)C(=O)N[C@@H](Cc1ccc(O)cc1)C(=O)N1CCC[C@H]1C(=O)N[C@@H](CS)C(=O)N[C@@H](CC(N)=O)C(=O)NCC(=O)N1CCC[C@H]1C(=O)O | 190 nM |
| CC(C)C[C@H](NC(=O)CNC(=O)CNC(=O)[C@H](Cc1ccccc1)NC(=O)[C@H](Cc1cnc[nH]1)NC(=O)CNC(=O)[C@@H](NC(=O)[C@H](CCN)NC(=O)[C@H](Cc1ccccc1)NC(=O)[C@H](CCCN=C(N)N)NC(=O)[C@@H](N)CCC(N)=O)[C@@H](C)O)C(=O)N[C@@H](Cc1ccc(O)cc1)C(=O)N1CCC[C@H]1C(=O)N[C@@H](CC(=O)O)C(=O)N[C@@H](CC(N)=O)C(=O)NCC(=O)N1CCC[C@H]1C(=O)O | 8400 nM |
| CC(C)C[C@H](NC(=O)CNC(=O)CNC(=O)[C@H](Cc1ccccc1)NC(=O)[C@H](Cc1cnc[nH]1)NC(=O)CNC(=O)[C@@H](NC(=O)[C@H](CCS)NC(=O)[C@H](Cc1ccccc1)NC(=O)[C@H](CCCNC(=N)N)NC(=O)[C@@H](N)CCC(N)=O)[C@@H](C)O)C(=O)N[C@@H](Cc1ccc(O)cc1)C(=O)N1CCC[C@H]1C(=O)N[C@H](C(=O)N[C@@H](CC(N)=O)C(=O)NCC(=O)N1CCC[C@H]1C(=O)O)C(C)(C)S | 2100 nM |
| CC(C)C[C@H](NC(=O)CNC(=O)CNC(=O)[C@H](Cc1ccc([N+](=O)[O-])cc1)NC(=O)[C@H](Cc1cnc[nH]1)NC(=O)CNC(=O)[C@@H](NC(=O)[C@@H](NC(=O)[C@H](Cc1ccccc1)NC(=O)[C@H](CCCN=C(N)N)NC(=O)[C@@H](N)CCC(N)=O)C(C)(C)S)[C@@H](C)O)C(=O)N[C@@H](Cc1ccc(O)cc1)C(=O)N1CCC[C@H]1C(=O)N[C@@H](CS)C(=O)N[C@@H](CC(N)=O)C(=O)NCC(=O)N1CCC[C@H]1C(=O)O | 84000 nM |

Results, then the compound that gave them:

| Kd | Compound |
| --- | --- |
| 1000 nM | CC(C)C[C@H](NC(=O)CNC(=O)CNC(=O)[C@H](Cc1ccc(N)cc1)NC(=O)[C@H](Cc1cnc[nH]1)NC(=O)CNC(=O)[C@@H](NC(=O)[C@@H](NC(=O)[C@H](Cc1ccccc1)NC(=O)[C@H](CCCN=C(N)N)NC(=O)[C@@H](N)CCC(N)=O)C(C)(C)S)[C@@H](C)O)C(=O)N[C@@H](Cc1ccc(O)cc1)C(=O)N1CCC[C@H]1C(=O)N[C@@H](CS)C(=O)N[C@@H](CC(N)=O)C(=O)NCC(=O)N1CCC[C@H]1C(=O)O |
| 92000 nM | CC(C)C[C@H](NC(=O)CNC(=O)CNC(=O)[C@H](Cc1ccccc1)NC(=O)[C@H](Cc1cnc[nH]1)NC(=O)CNC(=O)[C@@H](NC(=O)[C@@H](NC(=O)[C@H](Cc1ccccc1)NC(=O)[C@H](CCCNC(=N)N)NC(=O)[C@@H](N)CCC(N)=O)C(C)(C)S)[C@@H](C)O)C(=O)N(C)[C@@H](Cc1ccc(O)cc1)C(=O)N1CCC[C@H]1C(=O)N[C@@H](CS)C(=O)N[C@@H](CC(N)=O)C(=O)NCC(=O)N1CCC[C@H]1C(=O)O |
| 270000 nM | CC(=O)Nc1ccc(C[C@H](NC(=O)[C@H](Cc2cnc[nH]2)NC(=O)CNC(=O)[C@@H](NC(=O)[C@@H](NC(=O)[C@H](Cc2ccccc2)NC(=O)[C@H](CCCN=C(N)N)NC(=O)[C@@H](N)CCC(N)=O)C(C)(C)S)[C@@H](C)O)C(=O)NCC(=O)NCC(=O)N[C@@H](CC(C)C)C(=O)N[C@@H](Cc2ccc(O)cc2)C(=O)N2CCC[C@H]2C(=O)N[C@@H](CS)C(=O)N[C@@H](CC(N)=O)C(=O)NCC(=O)N2CCC[C@H]2C(=O)O)cc1 |
| > 250000 nM | CC(C)C[C@H](NC(=O)CNC(=O)CNC(=O)[C@H](Cc1ccccc1)N(C)C(=O)[C@H](Cc1cnc[nH]1)NC(=O)CNC(=O)[C@@H](NC(=O)[C@@H](NC(=O)[C@H](Cc1ccccc1)NC(=O)[C@H](CCCN=C(N)N)NC(=O)[C@@H](N)CCC(N)=O)C(C)(C)S)[C@@H](C)O)C(=O)N[C@@H](Cc1ccc(O)cc1)C(=O)N1CCC[C@H]1C(=O)N[C@@H](CS)C(=O)N[C@@H](CC(N)=O)C(=O)NCC(=O)N1CCC[C@H]1C(=O)O |
| 2000 nM | CC(C)C[C@H](NC(=O)CNC(=O)CN(C)C(=O)[C@H](Cc1ccccc1)NC(=O)[C@H](Cc1cnc[nH]1)NC(=O)CNC(=O)[C@@H](NC(=O)[C@@H](NC(=O)[C@H](Cc1ccccc1)NC(=O)[C@H](CCCN=C(N)N)NC(=O)[C@@H](N)CCC(N)=O)C(C)(C)S)[C@@H](C)O)C(=O)N[C@@H](Cc1ccc(O)cc1)C(=O)N1CCC[C@H]1C(=O)N[C@@H](CS)C(=O)N[C@@H](CC(N)=O)C(=O)NCC(=O)N1CCC[C@H]1C(=O)O |
| 200 nM | Cc1ccc(C[C@H](NC(=O)[C@H](Cc2cnc[nH]2)NC(=O)CNC(=O)[C@@H](NC(=O)[C@@H](NC(=O)[C@H](Cc2ccccc2)NC(=O)[C@H](CCCN=C(N)N)NC(=O)[C@@H](N)CCC(N)=O)C(C)(C)S)[C@@H](C)O)C(=O)NCC(=O)NCC(=O)N[C@@H](CC(C)C)C(=O)N[C@@H](Cc2ccc(O)cc2)C(=O)N2CCC[C@H]2C(=O)N[C@@H](CS)C(=O)N[C@@H](CC(N)=O)C(=O)NCC(=O)N2CCC[C@H]2C(=O)O)cc1 |
